CSC inhib: blocks cancer stem cells; inhibition, % at 7.5 µM; 1.1% of 300,000 active; cancer stem cell-like cells viability, luminescence; in the data active means inhibition above about 75%; inconclusive means no clear call, values can overlap the other calls; tested in HMLE shEcad cells
Mdm2-MdmX inh: inhibitors of human Mdm2/MdmX interaction; AID 485346; SaOS-2 split-luciferase Mdm2/MdmX complementation, luminescence; 3% of 330,000 active; inhibition, % at 8 µM; O15151+Q00987;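 active means inhibition of at least 50% at 8 µM in the primary screen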
Target sequence (O15151 whole entry, looked up): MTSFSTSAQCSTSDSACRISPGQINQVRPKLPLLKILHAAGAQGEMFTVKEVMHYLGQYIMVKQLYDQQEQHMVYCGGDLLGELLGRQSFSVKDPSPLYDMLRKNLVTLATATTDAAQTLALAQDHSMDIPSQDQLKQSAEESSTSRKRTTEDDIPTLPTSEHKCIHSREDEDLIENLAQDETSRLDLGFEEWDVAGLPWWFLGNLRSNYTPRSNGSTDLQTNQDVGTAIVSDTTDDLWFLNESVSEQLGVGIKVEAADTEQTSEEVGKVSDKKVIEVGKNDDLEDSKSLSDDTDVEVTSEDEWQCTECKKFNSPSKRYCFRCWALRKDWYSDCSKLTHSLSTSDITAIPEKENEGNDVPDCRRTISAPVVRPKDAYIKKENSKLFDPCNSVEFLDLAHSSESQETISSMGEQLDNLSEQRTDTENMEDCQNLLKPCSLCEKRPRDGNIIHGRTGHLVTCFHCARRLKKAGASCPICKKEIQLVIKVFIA
Target sequence (Q00987 whole entry, looked up): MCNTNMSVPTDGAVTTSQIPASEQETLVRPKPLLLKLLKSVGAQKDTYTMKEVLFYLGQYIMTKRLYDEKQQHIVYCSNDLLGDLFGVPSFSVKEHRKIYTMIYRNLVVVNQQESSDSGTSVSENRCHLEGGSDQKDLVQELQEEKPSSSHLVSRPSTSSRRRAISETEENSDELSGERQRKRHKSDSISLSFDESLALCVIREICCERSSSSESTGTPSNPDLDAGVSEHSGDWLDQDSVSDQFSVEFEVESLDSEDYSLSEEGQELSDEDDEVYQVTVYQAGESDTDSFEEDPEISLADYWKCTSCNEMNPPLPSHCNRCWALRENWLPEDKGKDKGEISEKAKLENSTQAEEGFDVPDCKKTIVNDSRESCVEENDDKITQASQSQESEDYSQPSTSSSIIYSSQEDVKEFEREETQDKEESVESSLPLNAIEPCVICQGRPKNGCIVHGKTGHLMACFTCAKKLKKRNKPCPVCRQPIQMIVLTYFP
Calb FLC: affects C. albicans growth with fluconazole. C. albicans CaCi-2 (fluconazole-resistant clinical isolate) + fluconazole, Alamar Blue growth, 48 h. growth inhibition, % (concentration not given with the values). 0.57% of 300,000 active;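 active means growth inhibition above about 58% in most replicates, limit read from the data, passing the limit was not always enough; inconclusive means exactly half the replicates above a set limit; inactive means most replicates below a set limit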;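 further: all wells also contain fluconazole at 8 µg/ml as a sub-toxic cotreatment; 0% = median of DMSO wells and 100% = median of geldanamycin control wells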
SKKanGAS inh: SKKanGAS growth inhibition; 1.3% of 300,000 active; AID 1662; inhibition, % at 7.5 µM; S. pyogenes SKKanGAS, kanamycin growth, BacTiter-Glo, 6 h;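 active means mean replicate score, as percent of positive control median, at least 50; inconclusive means mean below 50 but one replicate at or above 50; inactive means mean and every replicate below 50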;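 further: strain carries kanamycin resistance gene driven by streptokinase promoter and grows in 40 µg/ml kanamycin; loss of luminescence reflects streptokinase promoter inhibition or plain growth inhibition; 0% = median of DMSO wells and 100% = positive control at its reference dose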
Beta apoptosis: beta cell apoptosis inhibition; INS-1E cytokine-induced death, ATP luminescence, 48 h; percent of positive-control rescue, neutral wells zero; protection from apoptosis, % (concentration not given with the values); 0.8% of 300,000 active; AID 435005;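 active means Every replicate reaches about 75%, or at least half do and their mean reaches it too, limit read from the data; inconclusive means At least half of replicates reach the limit but their mean does not; inactive means Under half of replicates reach the limit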;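 further: 0% = cytokine-treated negative control wells and 100% = positive control rescue; higher means more ATP so stronger rescue from cytokine killing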
T cruzi inh: blocks replication of Trypanosoma cruzi; T. cruzi beta-gal in NIH3T3, luminescence, 90 h; inhibition, % (test concentration not listed); 1.4% of 300,000 active; AID 1885;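 active means mean inhibition across valid replicates above about 55%, limit read from the data; inconclusive means mean below that limit but half or more replicates reach it; inactive means mean below it, under half of replicates reach it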;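 further: signal also drops with host cell toxicity which is not excluded here; 0% = plate median of DMSO wells and 100% = zero luminescence signal; higher percent means less beta-gal luminescence so fewer parasites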
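System – NIH/3T3 host cells with β-galactosidase reporter T. cruzi · Doses – single 50 nL compound addition per well in DMSO · Reagent – 5000 T. cruzi trypomastigotes/well · Medium – Low-serum DMEM with 2% FBS · Timing – ≥90 h infection period, 3 h prior cell attachment · Evaluation – parasite load inhibition, % · Technique – GalScreen luminescence, 60 min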
Mdm2-MdmX conf: human Mdm2/MdmX binding inhibition, confirmed. shares compounds with Mdm2-MdmX inh. luminescent assay. inhibition, % at 8 µM. 55% of 10,000 active; in the data active means inhibition above about 40%
Full FLuc ctr: counter-screen for Mdm2/MdmX inhibitors: full-length luciferase; inhibition, % at 8 µM; shares compounds with Mdm2-MdmX inh; 77% of 6,200 active; SaOS-2 full-length luciferase counterscreen, luminescence; AID 504607;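 active means mean inhibition at 8 µM reaching about 37%, which flags the compound as non-specific, limit read from the data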;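 further: p53-null SaOS-2 cells with luciferase driven by a doxycycline-inducible promoter; compound on cells about two nights before reading with doxycycline added after day one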
* hit, by the source's call. Only some compounds are listed: those with a hit (about 5.7% of all), similar ones and a draw of the others.

For O=C(CCCCCn1c(=S)[nH]c2cc3c(cc2c1=O)OCO3)NCCc1ccccc1 the results were CSC inhib -12, Mdm2-MdmX inh 48, Calb FLC -21, SKKanGAS inh 4, Beta apoptosis 5 and T cruzi inh 4.
For Cc1ccc(/C=C2\SC(=S)N(CCCC(=O)Nc3cccnc3)C2=O)cc1 the results were CSC inhib 0, Mdm2-MdmX inh 92*, Calb FLC -3, SKKanGAS inh 3, T cruzi inh 6, Mdm2-MdmX conf 72* and Full FLuc ctr 5.
For O=C(Nc1ccc(N2CCCCC2)cc1)c1ccccn1 the results were CSC inhib -4, Mdm2-MdmX inh 81*, Calb FLC 8, SKKanGAS inh 6, Beta apoptosis 47, T cruzi inh 18, Mdm2-MdmX conf 84* and Full FLuc ctr 28.
COc1ccc2[nH]c(C(=O)N/N=C/c3ccc(O)cc3O)cc2c1 was read as CSC inhib 100*, Mdm2-MdmX inh 71*, Calb FLC 14, SKKanGAS inh -4, Beta apoptosis 121*, T cruzi inh inconclusive, Mdm2-MdmX conf 83* and Full FLuc ctr 31.
`COc1ccccc1C1CC(=O)Nc2cc(C)c(C)cc21` (stereo not drawn) gave CSC inhib 39, Mdm2-MdmX inh 60*, Calb FLC 14, SKKanGAS inh -2, Beta apoptosis 6, T cruzi inh 19, Mdm2-MdmX conf 55* and Full FLuc ctr 60*.
`C=C1C(=O)[C@@]23[C@H](O)C[C@@H]4C(C)(C)CC[C@H](O)[C@@]4(C)[C@@H]2CC[C@@H]1[C@H]3O` gave CSC inhib 3, Mdm2-MdmX inh 97*, Calb FLC -4, SKKanGAS inh 5, Beta apoptosis 99*, T cruzi inh 40, Mdm2-MdmX conf 100* and Full FLuc ctr 48*.
For Cc1ccc(Cn2c(=N)c(C(=O)NC3CCCC3)cc3c(=O)n4ccccc4nc32)cc1 the results were CSC inhib -2, Mdm2-MdmX inh 50*, Calb FLC -1, SKKanGAS inh -6, Beta apoptosis 0, T cruzi inh 27 and Mdm2-MdmX conf 4.
For FC(F)(F)c1cc(C(F)(F)F)c2ccc(N3CCN(c4ncccn4)CC3)nc2n1 the results were CSC inhib 1, Mdm2-MdmX inh 58*, Calb FLC 14, SKKanGAS inh 7, Beta apoptosis 1, T cruzi inh -1 and Mdm2-MdmX conf -8.
For COc1ccc(NC(=S)N(CCCN2CCCC2)Cc2cccn2Cc2ccc(Cl)cc2)cc1Cl the results were CSC inhib 42, Mdm2-MdmX inh 85*, Calb FLC -10, SKKanGAS inh 10, Beta apoptosis 57, T cruzi inh 47, Mdm2-MdmX conf 57* and Full FLuc ctr 54*.
Screening Cc1nc(-c2ccccc2Cl)sc1C(=O)/C=C/N(C)C returned CSC inhib -2, Mdm2-MdmX inh -6, Calb FLC 26, SKKanGAS inh 4 and Beta apoptosis 1.
Cc1ccc(S(=O)(=O)N2C(=O)CCC2C(=O)O/N=C(\N)c2ccccc2)cc1 (stereo not drawn) was read as CSC inhib 15, Mdm2-MdmX inh 14, Calb FLC -2, SKKanGAS inh -3, Beta apoptosis -5 and T cruzi inh -19.
`CCOC(=O)C(C)(C)N(Cc1ccc(Cl)cc1)S(=O)(=O)c1ccc(Cl)c([N+](=O)[O-])c1` gave CSC inhib 109*, Mdm2-MdmX inh 95*, Calb FLC -1, SKKanGAS inh 1, Beta apoptosis -1, T cruzi inh 4, Mdm2-MdmX conf 81* and Full FLuc ctr 50*.
`COc1ccc(S(=O)(=O)N2CCN(S(=O)(=O)c3ccc4c(c3)OCCO4)CC2)cc1C` gave Mdm2-MdmX inh 13, Calb FLC 4, SKKanGAS inh 1 and T cruzi inh 12.
`CC1CN(C(=O)c2ccc(Br)c(S(=O)(=O)N3CCOCC3)c2)CC(C)O1` (stereo not drawn) gave Mdm2-MdmX inh 7 and Beta apoptosis -4.
`CC(C)C(=O)N[C@H]1CCC2C3CC=C4C[C@@H](O)CC[C@]4(C)C3CC[C@@]21C` (stereo partly drawn) gave CSC inhib -12, Mdm2-MdmX inh 2 and Beta apoptosis 2.
For CCOC(=O)c1cc(-c2ccccc2)sc1NC(=O)c1ccc(OC)cc1 the results were CSC inhib -13, Mdm2-MdmX inh 75*, Calb FLC inconclusive, SKKanGAS inh 4, Beta apoptosis 25, T cruzi inh -4 and Mdm2-MdmX conf 20.
Screening COc1ccc(NS(=O)(=O)c2ccc3c(c2)NC(=O)C(C)S3)cc1 (stereo not drawn) returned CSC inhib -16, Mdm2-MdmX inh 27, Calb FLC 4, SKKanGAS inh -3, Beta apoptosis 10 and T cruzi inh -9.
`Cc1cccc(CN2CCc3c([nH]c4ccccc34)C2C(C)(C)C)n1` (stereo not drawn) gave CSC inhib -1, Mdm2-MdmX inh 3, Calb FLC 5, SKKanGAS inh 0 and T cruzi inh 29.
COc1ccc(CNC(=O)c2c(N)n(CCCN3CCOCC3)c3nc4ccccc4nc23)cc1 was read as CSC inhib 83*, Mdm2-MdmX inh 56*, Calb FLC 8, SKKanGAS inh 14, Beta apoptosis 42, T cruzi inh 24 and Mdm2-MdmX conf 26.
O=C(CN1C(=O)NC2(CCc3ccccc32)C1=O)c1c[nH]c2ccccc12 (stereo not drawn) was read as CSC inhib -8, Mdm2-MdmX inh -1, Calb FLC -5, SKKanGAS inh -3, Beta apoptosis -3 and T cruzi inh -2.
For COc1cc(CN2CCN(C(c3ccccc3)c3ccccc3)CC2)cc(OC)c1OC the results were CSC inhib 2, Mdm2-MdmX inh 16, Calb FLC -2, SKKanGAS inh 1, Beta apoptosis 12 and T cruzi inh 0.
For Cc1ccc(OCCCN(C)C)c(Br)c1 the results were CSC inhib -3, Mdm2-MdmX inh -7, Calb FLC -8, SKKanGAS inh 3, Beta apoptosis -6 and T cruzi inh 26.
`Cn1c(=O)c2sccc2n2c(CCCC(=O)NC3CCN(Cc4ccccc4)CC3)nnc12` gave CSC inhib -3, Mdm2-MdmX inh 11, Calb FLC 3, SKKanGAS inh 3, Beta apoptosis 2 and T cruzi inh 5.
Screening CC(C)[C@]1(c2ccc(Cl)cc2)ON(c2ccccc2C(F)(F)F)C1=O returned CSC inhib 58, Mdm2-MdmX inh 68*, Beta apoptosis 2, Mdm2-MdmX conf 34 and Full FLuc ctr 56*.
Cc1cccc(N2CCN(C3CCCCC3NS(=O)(=O)c3ccccc3)CC2C)c1 (stereo not drawn) was read as CSC inhib 29, Mdm2-MdmX inh 34, Calb FLC -6, SKKanGAS inh 6, Beta apoptosis 22 and T cruzi inh 44.
